Bioassay records: PubChem, Johns Hopkins Ion Channel Center
TRPC6 inh – blocks the mouse TRPC6 cation channel. AID 2553. HEK293-TRPC6, membrane potential dye, ACh-evoked depolarization; hits give low values. 310,000 compounds, 1.1% hits. Q61143. B-score at 10 µM;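 active = B-score under library mean minus 3 SD, initial fluorescence not abnormally high, positive integrated signal ratio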;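 also: B-score derived from integrated fluorescence ratio over the kinetic read; more negative B-score means stronger inhibition of depolarization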
Kir21 block – inhibitors of mouse Kir2.1 inward-rectifier potassium channel; B-score at 10 µM; HEK293-Kir2.1, FluxOR thallium flux fluorescence; hits give low values; 310,000 compounds, 0.85% hits; AID 1672;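 active = fluorescence ratio B-score at or below minus 3 SD of library scores, with starting-brightness B-score within 2 SD, cut at about -4.2 in these data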;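 also: channel flux triggered by added potassium and thallium sulfate stimulus; B-score of peak minus minimum fluorescence over baseline after thallium stimulus; more negative B-score means stronger Kir2.1 block with less thallium influx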
Target sequence (P35561 whole entry, looked up): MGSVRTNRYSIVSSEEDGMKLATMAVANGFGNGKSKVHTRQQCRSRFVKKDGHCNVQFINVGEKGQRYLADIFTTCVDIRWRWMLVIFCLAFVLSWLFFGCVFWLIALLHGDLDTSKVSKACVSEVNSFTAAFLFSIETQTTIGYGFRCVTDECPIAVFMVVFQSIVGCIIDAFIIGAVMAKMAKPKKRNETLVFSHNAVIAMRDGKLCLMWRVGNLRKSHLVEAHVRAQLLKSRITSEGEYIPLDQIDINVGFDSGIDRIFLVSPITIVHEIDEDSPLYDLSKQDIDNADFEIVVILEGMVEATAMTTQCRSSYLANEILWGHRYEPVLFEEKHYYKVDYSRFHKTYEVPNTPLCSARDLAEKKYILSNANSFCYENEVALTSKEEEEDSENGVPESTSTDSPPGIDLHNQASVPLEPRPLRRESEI
TRPC4 PAM – allosterically enhances the mouse TRPC4 cation channel. HEK293 TRPC4beta/mu-opioid, DAMGO EC20, Fluo-4 Ca2+ flux; hits give high values. B-score at 10 µM. 310,000 compounds, 0.42% hits;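 active = B-score of calcium response area above 5 SD of library B-scores, with initial fluorescence ratio within 5 SD of library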;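 also: B-score of integrated fluorescence ratio over time as area under calcium response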
TRPC6 act – activates the mouse TRPC6 cation channel; B-score at 10 µM; 310,000 compounds, 0.13% hits; Q61143; HEK293-TRPC6 membrane potential dye fluorescence; hits give high values; AID 2550;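 active = B-score of the integrated fluorescence ratio above library mean plus 3 SD, and starting fluorescence ratio within library mean plus 5 SD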;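 also: higher score means more depolarization so channel activation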
TRPC4 block – TRPC4 (mouse) channel inhibition; HEK293 TRPC4beta/mu-opioid, DAMGO-evoked Fluo4 calcium flux; hits give low values; Q9QUQ5; B-score at 10 µM; 300,000 compounds, 0.39% hits; AID 2247;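 active = B-score over 3 SD under the library average, no early fluorescence shift, positive overall ratio signal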
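Assay system: HEK293 cells with stable TRPC4beta plus mu-opioid receptor expression. Dosing: single dose. Measured by: Fluo4 Ca2+ flux fluorescence. Also added: DAMGO in two steps, submaximal then maximal. Read-out: B score from integrated Fluo4 fluorescence ratio.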
TRPC4 agonist – opens the mouse TRPC4 cation channel | Q9QUQ5 | HEK293 TRPC4beta/mu-opioid, Fluo4 calcium fluorescence; hits give high values | B-score at 10 µM | 310,000 compounds, 0.49% hits | AID 2237;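 active = B-score above 5 SD of library B-scores, and initial fluorescence ratio not above library mean plus 5 SD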;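 also: positive B-score marks a calcium rise read as TRPC4 activation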
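Material: TRPC4beta and mu-opioid receptor HEK293 stable cells | Incubation: 45 min room-temperature Fluo4 loading, 110 s read | Detection: Kinetic Fluo4 calcium fluorescence | Measure: Integrated baseline-normalised fluorescence ratio, converted to per-well B score | Benchmarks: Low control buffer alone, high control maximal DAMGO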
* hit, by the source's call; i = inactive. An excerpt weighted towards active compounds, which were near 3% of everything screened.

SMILES | TRPC6 inh | Kir21 block | TRPC4 PAM | TRPC6 act | TRPC4 block | TRPC4 agonist
O=C1C=CC(=O)N1CCNc1ncc(C(F)(F)F)cc1Cl | i | -5.7* | i | i | i | i
Cc1ccc(OCCCCN2CCc3ccccc3C2)c(C)c1 | i | -0.31 | i | i | i | i
Fc1cccc(Cl)c1C1Nc2cccc3cccc(c23)N1 | i | -0.24 | i | i | i | i
COc1cccc(CC2(CO)CCCN(Cc3cn(C)c4ccccc34)C2)c1 (stereo unspecified) | i | -4.3* | i | i | i | i
COc1ccc(Nc2nc(N3CCCCC3)nc3ccccc23)c(OC)c1 | i | -7* | i | i | i | i
COC(=O)c1cccc(NC(=O)c2cnn(C)c2)c1 | i | 0.07 | i | i | i | i
COc1cccc(CNCCO)c1OCc1ccccc1 | i | -2.3 | i | i | i | i
Cc1noc(C)c1CCC(=O)NC1CCCN(Cc2ccc(CC(C)C)cc2)C1 (stereo unspecified) | i | -1.2 | i | i | i | 101*
CCOc1ccc(CN2CCN(C(=O)c3ccccc3)CC2)cc1 | i | -0.22 | i | i | -7* | i
CCOC(=O)C1CCN(C(=O)c2ccccc2Oc2ccccc2)CC1 | i | -0.76 | i | i | i | i
COc1cccc(CNc2cc(CSc3ccc(Cl)cc3)nc(C)n2)c1 | i | -7.7* | i | i | i | i
Cc1nc(N2CCN(c3ccccn3)CC2)c2c(C)c(C(=O)N3CCN(c4ccccc4F)CC3)sc2n1 | i | 1.3 | i | i | -9* | i
Nc1ccc(O)c(-c2nc3ccccc3s2)c1 | i | 1.6 | i | i | i | i
CN(C)CCCNc1oc(-c2ccccc2)nc1C#N | i | 1.2 | i | i | i | i
O=C(c1ccc2c(c1)OCO2)N(Cc1ccco1)C1(C(=O)NC2CCCCC2)CCCCC1 | i | 0.34 | i | i | i | i
NC(=O)c1nsc(C(=O)N(Cc2ccco2)C(C(=O)NCC2CCCO2)c2ccc(F)cc2)c1N (stereo unspecified) | i | -0.94 | i | i | -6* | i
N#Cc1c(NCCCO)nc(NCc2ccccc2)c2c1CCN(Cc1ccccc1)C2 | i | -1.5 | i | i | i | i
Clc1ccc(CN2C3=NCCN3c3ccccc32)cc1Cl | i | -3.1 | i | i | -6* | i
COc1ccc(OC)c(CN2CCN(C(=O)c3ccc(F)cc3)CC2)c1 | i | 0.54 | i | i | i | i
CN(CCNC(=O)c1cn(C)c2ccc(S(=O)(=O)N3CCCC3)cc2c1=O)CCc1ccccc1 | i | 0.04 | i | i | i | i
S=C1NCN(Cc2cccnc2)CN1c1cccc2ccccc12 | i | -2.1 | i | i | i | i
Fc1ccccc1CSc1ncnc2sc3c(c12)CCCC3 | i | -3.6 | i | i | i | i
CCOc1ccc2nc(N(CCN(CC)CC)C(=O)c3cccc([N+](=O)[O-])c3)sc2c1 | i | 0.47 | i | i | i | i
Cc1onc(-c2ccccc2)c1C(=O)NNC(=S)NC(=O)c1ccc2c(c1)OCO2 | i | -0.49 | i | i | i | 79*
CCOc1ccc2ccccc2c1C(=O)NCC(c1ccc(N(C)C)cc1)N(C)C (stereo unspecified) | i | -0.86 | i | i | i | i
SMILES | TRPC6 inh | Kir21 block | TRPC4 PAM | TRPC6 act | TRPC4 block | TRPC4 agonist
N#CCCn1cc(C=O)c(-c2cccs2)n1 | i | 0.3 | i | i | i | i
CCOc1ccc(S(=O)(=O)Nc2ccccc2C(=O)N2CCOCC2)cc1 | i | 0.03 | i | i | i | i
COc1ccc(Br)cc1CNC(C)c1ccccc1 (stereo unspecified) | i | -4.4* | i | i | -6* | i
COCCNC(=S)N(CCc1c(C)[nH]c2ccccc12)Cc1ccco1 | i | -4.7* | i | i | i | i
Cc1cc(C)c(NC(=O)CSc2ccc(-c3cccnc3)nn2)c(C)c1 | i | -0.14 | i | i | i | i
CCOc1ccc(C(=O)NCC(C)C)cc1 | i | -0.88 | i | i | i | i
O=[N+]([O-])c1ccc(N2CCN(CCO)CC2)c2ncccc12 | i | 0.02 | 21* | i | i | 56*
Cc1nc(NC(=O)c2cccs2)ccc1Br | i | 1.9 | i | i | i | i
Cc1cc(NC(=O)CSc2nc3c(C)cccc3cc2C)no1 | i | 1.4 | i | i | i | i
COc1ccc(C2CC(c3ccc(OC)cc3OC(C)=O)=NN2C(=O)c2ccccc2)cc1 (stereo unspecified) | i | -0.02 | 11* | i | i | i
O=C(COc1cccc2ccccc12)N/N=C/c1ccccc1OCc1ccc(C(=O)O)cc1 | i | 2.1 | i | i | -5* | i
CCN(CC)c1ccc(C(=O)NNC(=O)CN2C(=O)NC3(CCCCC3)C2=O)cc1 | i | 1.5 | i | i | i | i
COC(=O)C1=C(C)N(CC2CC2)C(=NCc2cccc(Cl)c2)N[C@H]1c1ccccc1 | i | -4.6* | i | i | i | i
COc1ccc(NC(=O)CSc2c3c(nc4ccccc24)CCCC3)c(OC)c1 | i | -4.7* | i | i | i | i
OCCCCNCc1cc(Br)ccc1OCc1ccccc1 | i | -1.6 | i | i | i | i
CN(C)S(=O)(=O)c1ccc(C(=O)Nc2nnc(-c3cccs3)o2)cc1 | i | 0 | i | i | i | i
NC(=O)c1nsc(C(=O)N(Cc2ccco2)C(C(=O)NC2CCCC2)c2ccc(O)cc2)c1N (stereo unspecified) | i | -0.31 | i | i | -5* | i
CCN(C(=O)COC(=O)CCC(=O)c1cccs1)c1c(N)n(Cc2ccccc2)c(=O)[nH]c1=O | i | 0.54 | i | i | i | i
Cc1nn(-c2cccc(Cl)c2)c2nc(C(F)(F)F)[nH]c(=O)c12 | i | -0.28 | i | i | -8* | i
O=C(NCc1ccccc1)C1Nc2ccc(OC(F)(F)F)cc2C2C=CCC12 (stereo unspecified) | i | 1.1 | i | i | i | i
